Results on 6 compounds are retold here after ChEMBL document CHEMBL1811793, “Induced production of N-formyl alkaloids from Aspergillus fumigatus by co-culture with Streptomyces peucetius” (J Nat Prod, 2011).

The source made the active and inactive calls. The calls are words filed in the database; no cut-off is given here.

The subject of one experiment is HOP-92. In words: Cytotoxicity against human HOP92 cells. It is filed as functional, cell-based. The essentials:
(§1)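 Run within the NCI-60 human tumour cell line screen panel.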

For another experiment, the system named is NCI-H460. In words: Cytotoxicity against human NCI-H460 cells. It is filed as functional, cell-based. In short, it runs like this:
as §1

In the next experiment the test system is SF-295. In words: Cytotoxicity against human SF295 cells. Type of experiment: functional, cell-based. In short, it runs like this: as §1
The next experiment has as its system U-251. In words: Cytotoxicity against human U251 cells. It is filed as functional, cell-based. The essentials: as §1
The next experiment deals with Malme-3M. In words: Cytotoxicity against human MALME-3M cells. It is filed as functional, cell-based. The essentials:
as §1

The subject of another experiment is SK-MEL-28. In words: Cytotoxicity against human SK-MEL-28 cells. Type of experiment: functional, cell-based. The essentials: as §1
Another experiment has as its system SK-MEL-5. In words: Cytotoxicity against human SK-MEL-5 cells. It is filed as functional, cell-based. In short, it runs like this:
as §1

Another experiment concerns UACC-62. In words: Cytotoxicity against human UACC62 cells. Type of experiment: functional, cell-based. In short, it runs like this: as §1
A further experiment has as its system SK-OV-3. In words: Cytotoxicity against human SKOV3 cells. It is filed as functional, cell-based. The essentials: as §1
In a further experiment the test system is A498. In words: Cytotoxicity against human A498 cells. Type of experiment: functional, cell-based. The essentials: as §1
A further experiment relates to ACHN. In words: Cytotoxicity against human ACHN cells. It is filed as functional, cell-based. In short, it runs like this:
as §1

The next experiment has as its system MOLT-4. In words: Cytotoxicity against human MOLT4 cells. Type of experiment: functional, cell-based. In short, it runs like this:
as §1

A further experiment concerns Fusarium incarnatum. In words: Antimicrobial activity against Fusarium pallidoroseum at 50 ug/disk by Kirby-Bauer disk diffusion assay. It is filed as functional, organism-based.
In another experiment the test system is Candida albicans. In words: Antimicrobial activity against Candida albicans at 50 ug/disk by Kirby-Bauer disk diffusion assay. It is filed as functional, organism-based.
For a further experiment, the system named is Escherichia coli. In words: Antimicrobial activity against Escherichia coli at 50 ug/disk by Kirby-Bauer disk diffusion assay. Type of experiment: functional, organism-based.
The next experiment relates to Staphylococcus aureus. In words: Antimicrobial activity against Staphylococcus aureus at 50 ug/disk by Kirby-Bauer disk diffusion assay. It is filed as functional, organism-based.
For experiment [1], the system named is Burkholderia thailandensis. In words: Antimicrobial activity against Burkholderia thailandensis at 50 ug/disk by Kirby-Bauer disk diffusion assay. Type of experiment: functional.

Regarding `[C-]#[N+]C(=C\c1ccc(O)cc1)/C(=C/c1ccc(OC)cc1)[N+]#[C-]`, the outcome in the experiment with HOP-92, with NCI-H460, with SF-295, in the experiment with U-251, with Malme-3M and in the experiment on SK-MEL-28 was inactive. The result with SK-MEL-5, with UACC-62, in the experiment with SK-OV-3, in the experiment with A498, in the experiment on ACHN and in the experiment with MOLT-4 was inactive.
As for `COc1ccc(/C=C(NC=O)/C(=C/c2ccc(OC)cc2)NC=O)cc1`, the IC50 is 890 nM with HOP-92; 1120 nM in the experiment with NCI-H460; 700 nM in the experiment with SF-295; 920 nM in the experiment with U-251; 650 nM in the experiment on Malme-3M; 980 nM in the experiment on SK-MEL-28. The half-inhibitory concentration (IC50) in the experiment on SK-MEL-5 was 810 nM; with UACC-62, 750 nM; in the experiment with SK-OV-3, 840 nM; with A498 it was 860 nM; in the experiment with ACHN, above 2500 nM; with MOLT-4 it was above 2500 nM.
Consider `[C-]#[N+]C(=C\c1ccc(OC)cc1)/C(=C/c1ccc(OC)cc1)[N+]#[C-]`, for which the outcome in the experiment with HOP-92, in the experiment with NCI-H460, in the experiment with SF-295, in the experiment on U-251, with Malme-3M and in the experiment on SK-MEL-28 was inactive. Besides, the outcome in the experiment on SK-MEL-5, in the experiment with UACC-62, in the experiment on SK-OV-3, in the experiment on A498, with ACHN and in the experiment on MOLT-4 was inactive.
In the case of `COc1ccc(/C=C(NC=O)/C(=C/c2ccc(O)cc2)NC=O)cc1`, the concentration for half-maximal inhibition (IC50) was above 2500 nM with HOP-92; 1840 nM in the experiment with NCI-H460; above 2500 nM with SF-295; above 2500 nM in the experiment with U-251; above 2500 nM with Malme-3M; 2030 nM with SK-MEL-28. The half-maximal inhibitory concentration (IC50) with SK-MEL-5 was above 2500 nM; in the experiment on UACC-62 it was above 2500 nM; in the experiment with SK-OV-3 it was 2130 nM; with A498, 1720 nM; in the experiment on ACHN, 1370 nM; in the experiment with MOLT-4, 1810 nM.
Take `COc1ccc(/C=C(NC=O)/C(=C/c2ccc(OS(=O)(=O)O)cc2)NC=O)cc1`: the result in the experiment with Fusarium incarnatum, in the experiment with Candida albicans, in the experiment with HOP-92, in the experiment with NCI-H460, with SF-295 and in the experiment with U-251 was inactive. The result with Malme-3M, in the experiment with SK-MEL-28, in the experiment with SK-MEL-5, with UACC-62, with SK-OV-3 and with A498 was inactive. In addition, the outcome (with ACHN; with MOLT-4; in the experiment with Escherichia coli; with Staphylococcus aureus; in experiment [1]) was inactive.
`[C-]#[N+]C(=C\c1ccc(OC)cc1)/C(=C/c1ccc(OS(=O)(=O)O)cc1)[N+]#[C-]`: the outcome with Fusarium incarnatum, with Candida albicans, in the experiment on HOP-92, in the experiment with NCI-H460, in the experiment with SF-295 and in the experiment with U-251 was inactive. Moreover, the outcome in the experiment on Malme-3M, with SK-MEL-28, with SK-MEL-5, with UACC-62, in the experiment on SK-OV-3 and with A498 was inactive. Further, the outcome (in the experiment on ACHN; in the experiment on MOLT-4; with Escherichia coli; in the experiment with Staphylococcus aureus; in experiment [1]) was inactive.
